The source of these data is ChEMBL document CHEMBL3259569 (J Med Chem, 2014).

Data set [1] has as its system HCT-116. The experiment in a line: Anticancer activity against human HCT116 cells assessed as disruption of 3-dimensional spheroid structure after 72 hrs by phase-contrast light microscopic analysis. The format is functional, cell-based. The gist of the method: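 HCT116 cells (4 × 10^3/well) grown 5 days in semisolid GFR-Matrigel/10% FBS-DMEM (1:1) to form 3D spheres, then exposed to compound for 72 h; sphere structure examined by phase-contrast light microscopy.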

The subject of data set [2] is HCT-116. As to the kind of experiment: Induction of apoptosis in human HCT116 cells assessed as accumulation at sub-G1 phase after 24 hrs by propidium iodide staining-based flow cytometric analysis. It counts as functional, cell-based. The essentials: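 HCT116 cells treated with indicated concentrations for 24 h; DNA content analyzed by flow cytometry for cell cycle distribution and sub-G1 fraction; means of at least three independent experiments.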

Data set [3] can be described thus: Oral bioavailability in ICR mouse at 10 mg/kg by LC-MS/MS analysis. It counts as ADME, organism-based. The settings on record: in vivo.
Data set [4] addresses Histone deacetylase (Homo sapiens) (UniProt Q13547+O15379+Q9UBN7+Q92769+Q9UQL6+Q8WUI4+Q9BY41+Q96DB2+P56524+Q9UKV0+Q969S8). The settings on record: HCT-116, 1 uM.
The test system of data set [5] is HCT-116. As to the kind of experiment: Induction of apoptosis in human HCT116 cells assessed as PARP cleavage after 24 hrs by Western blotting analysis. It counts as functional, cell-based. The essentials: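 HCT116 cells treated with indicated concentrations for 24 h; lysates probed by Western blot for caspase 3 and PARP cleavage.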
A general note: Immunoblotting shows a protein as a band on a membrane.

Data set [6] relates to HCT-116. The experiment in a line: Antitumor activity against human HCT116 cells xenografted in nude athymic mouse assessed as tumor growth inhibition at 100 mg/kg/day, po after 2 to 16 days relative to control. The settings on record: read-out: TGI. It counts as functional. A general note: In xenograft studies the graft and the host belong to different species.
Another data set concerns the target Histone deacetylase 2 (Homo sapiens, UniProt Q92769).
Data set [7] can be described thus: Volume of distribution at steady state in ICR mouse at 2 mg/kg, iv by LC-MS/MS analysis. The format is ADME, organism-based. The settings on record: in vivo, read-out: Vdss. Also noted: dose 2 mg/kg, route intravenous.
In data set [8] the test system is HCT-116. The experiment in a line: Cytotoxicity against human HCT116 cells by MTT assay. The format is functional, cell-based. (Formazan colour is commonly taken as a measure of viable cells.)

The source made the active and inactive calls. No cut-off for these calls is given here.

Sequence of Histone deacetylase 2 (Q92769 whole entry): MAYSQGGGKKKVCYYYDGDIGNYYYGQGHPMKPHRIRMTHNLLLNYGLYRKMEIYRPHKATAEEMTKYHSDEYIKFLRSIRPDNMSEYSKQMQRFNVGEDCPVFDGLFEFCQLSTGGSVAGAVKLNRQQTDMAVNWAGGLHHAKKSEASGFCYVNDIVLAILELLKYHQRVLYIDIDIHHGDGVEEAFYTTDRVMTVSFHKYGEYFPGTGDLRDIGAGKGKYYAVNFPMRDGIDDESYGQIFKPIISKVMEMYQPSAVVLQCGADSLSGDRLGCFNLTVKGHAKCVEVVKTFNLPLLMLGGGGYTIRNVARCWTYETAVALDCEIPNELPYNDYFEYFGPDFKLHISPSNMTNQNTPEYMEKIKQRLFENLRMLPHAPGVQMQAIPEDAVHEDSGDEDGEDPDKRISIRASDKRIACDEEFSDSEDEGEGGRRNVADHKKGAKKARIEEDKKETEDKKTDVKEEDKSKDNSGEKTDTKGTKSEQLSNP

The term bioavailability denotes the share of a dose that reaches the circulation, judged against a reference dose that is usually intravenous. Read a low bioavailability as poor availability. One may read the IC50 as the concentration that inhibits the measured activity by half. The low end stands for higher potency, the high end for lower potency. Turning to `O=C(/C=C/c1cccc(S(=O)(=O)n2ccc3cccnc32)c1)NO`, the Activity result with HCT-116 [1], in the data set on HCT-116 [2] and with HCT-116 [5] was “Dose-dependent effect” in each case. The molecule also registered a bioavailability in data set [3] of 33%. Further, the inhibition result in [4] is “inactive”. Moreover, in the data set with HCT-116 [6], the inhibition in vivo at 100 mg/kg/day was 66.9%. The results for the IC50 against Histone deacetylase 2 and with HCT-116 [8] were 1160 nM and 390 nM, respectively. Moreover, the Vd in [7] turned out to be 9.8 L/kg.
